The list is not random: actives were taken first. Their share in the collection is about 3.7%.
UPR XBP1 act: adaptive UPR (XBP1) activation | activation, % at 20 µM | 0.33% of 330,000 active | AID 463104 | CHO-XBP1 luciferase reporter, IRE1-XBP1 UPR activation, luminescence; percent of tunicamycin response, DMSO as zero;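 active means versus positive control, 20 µM dose yields 30% or more activation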
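assay system = CHO-XBP1 luciferase reporter cells | amount = 1000 cells/well | buffer or medium = F12 plus 10% FBS | compound dosing = single point, 20 µM final compound, 1% DMSO | incubation = 16-18 h cell attachment at 37 °C, then 6 h compound exposure | detection = Steady-Glo luminescence read | controls = tunicamycin 10 µg/mL and vehicle-only wells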
UPR CHOP act: activators of apoptotic arm of unfolded protein response (CHOP). CHO-CHOP luciferase reporter, UPR activation, luminescence; percent of tunicamycin response over DMSO baseline. activation, % at 10 µM. 0.34% of 330,000 active. AID 449763;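 active means at 10 µM dose, activation of 40% or more, normalized to positive control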
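Test system: CHO-CHOP cells, stable luciferase reporter of PERK-eIF2a-CHOP signalling | Quantity: 500 CHO-CHOP cells per well | Buffer or medium: F12 plus 10% serum | Compound dosing: 10 µM single point, 0.5% DMSO | Schedule: 6 h compound treatment, 37 °C | Signal: Luciferase luminescence | Control set: Tunicamycin high control, DMSO low control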
Beta2AR agonist: activates human beta-2 adrenergic receptor causing internalization. P07550. Am2.2-beta2AR cells, FAP receptor internalization, flow cytometry. response, % (concentration not given with the values). 0.43% of 340,000 active;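 active means response above a set limit, near 3 SD of response in nonfluorescent compounds, cut at about 42% in these data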
Dynein cargo inh: blocks dynein driven cargo transport along microtubules; 3617.4 mouse cells, GR-EGFP nuclear translocation imaging; test concentration mostly 20 µM; stimulated with dexamethasone, 1 µM; stronger effect = lower value; z-score, hits read low; 0.47% of 220,000 active; AID 1381;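 active means plate z-score of nuclear minus cytoplasmic receptor signal below a set negative limit, without overly bright fluorescence or cell loss, cut at about -3.5 in these data, passing the limit was not always enough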;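 further: z-score of nuclear minus cytoplasmic ring GR-EGFP intensity difference per well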
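Also added: dexamethasone, 1.0 µM final. Medium: tet-free, stripped-serum medium. Detection: fixed, Hoechst-stained cells imaged at 10x for EGFP. Read-out: nuclear-to-cytoplasmic GR-EGFP distribution per well. Times: induction 48 h, compound 1 h, agonist 30 min.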
Mdm2 MdmX PPI: inhibitors of human Mdm2/MdmX interaction; O15151+Q00987; inhibition, % at 8 µM; 3% of 330,000 active; AID 485346; SaOS-2 split-luciferase Mdm2/MdmX complementation, luminescence;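 active means inhibition of at least 50% at 8 µM in the primary screen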
MDM2 E3 inh: Mdm2 E3 ligase (human) inhibition; cell-based MDM2 ubiquitination luciferase reporter, 2 h; 0 = plate control, 100 = twice control, blank-subtracted; signal enhancement, % at 5 µM; 0.11% of 210,000 active; AID 1230;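 active means signal enhancement of 30% or more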;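 further: luminescence tracks abundance of the self-degrading MDM2-luciferase fusion protein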
Target sequence (Q00987 whole entry, looked up, the tested form may be a part): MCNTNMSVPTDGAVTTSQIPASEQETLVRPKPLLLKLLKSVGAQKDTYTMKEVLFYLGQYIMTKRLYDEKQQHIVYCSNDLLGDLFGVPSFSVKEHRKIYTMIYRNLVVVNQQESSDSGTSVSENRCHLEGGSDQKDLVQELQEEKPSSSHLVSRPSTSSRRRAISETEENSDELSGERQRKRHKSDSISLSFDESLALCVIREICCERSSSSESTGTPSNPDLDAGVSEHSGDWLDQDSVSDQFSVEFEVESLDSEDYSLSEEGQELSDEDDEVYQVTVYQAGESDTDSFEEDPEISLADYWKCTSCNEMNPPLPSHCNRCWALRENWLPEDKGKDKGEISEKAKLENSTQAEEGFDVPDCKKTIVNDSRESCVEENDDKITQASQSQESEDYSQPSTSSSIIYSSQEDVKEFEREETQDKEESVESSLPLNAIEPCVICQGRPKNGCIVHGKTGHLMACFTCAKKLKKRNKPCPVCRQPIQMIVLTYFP
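System: stable MDM2–luciferase fusion reporter cells / Input: 2000 cells seeded into each well / Schedule: 4 h settle plus 2 h compound, 37 °C / Compound: single-point 5 µM / Buffer or medium: cells held in DMEM / Benchmarks: control and blank well means / Evaluation: percent signal gain over controls, blank-subtracted / Measured by: luciferase luminescence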
Mdm2 MdmX conf: human Mdm2/MdmX binding inhibition, confirmed | shares compounds with Mdm2 MdmX PPI | AID 489028 | 55% of 10,000 active | inhibition, % at 8 µM | luminescent assay; in the data active means inhibition above about 40%
FLuc counter: inhibits full-length luciferase, flagging false Mdm2/MdmX hits | shares compounds with Mdm2 MdmX PPI | AID 504607 | 77% of 6,200 active | SaOS-2 full-length luciferase counterscreen, luminescence | inhibition, % at 8 µM;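 active means mean inhibition at 8 µM reaching about 37%, which flags the compound as non-specific, limit read from the data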;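 further: p53-null SaOS-2 cells with luciferase driven by a doxycycline-inducible promoter; compound on cells about two nights before reading with doxycycline added after day one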
Numbers stand for hits.

For CCOc1ccccc1CNc1ncnc2ccc(-c3c(C)noc3C)cc12 the results were UPR XBP1 act inactive, UPR CHOP act inactive, Beta2AR agonist inactive, Mdm2 MdmX PPI 79.4, Mdm2 MdmX conf 54.0 and FLuc counter 43.0.
O=C(c1cccc(COc2cccc3ccccc23)c1)N1CCCC1 was read as UPR XBP1 act inactive, UPR CHOP act inactive, Beta2AR agonist inactive, Dynein cargo inh inactive, Mdm2 MdmX PPI 50.1 and Mdm2 MdmX conf inactive.
For C=CCN=C1S/C(=C\N(C)C)C(=O)N1S(=O)(=O)c1ccc(C)cc1 the results were UPR XBP1 act inactive, UPR CHOP act inactive, Beta2AR agonist inactive and Mdm2 MdmX PPI inactive.
Screening CN1CCC(=O)N([C@H](COc2ccccc2)Cc2ccccc2)CC1 returned UPR XBP1 act inactive, UPR CHOP act inactive, Beta2AR agonist inactive and Mdm2 MdmX PPI inactive.
For CCN(CC)CCCN(Cc1cc2ccc(C)c(C)c2[nH]c1=O)C(=O)NC1CCCCC1 the results were UPR XBP1 act inactive, UPR CHOP act inactive, Beta2AR agonist inactive, Dynein cargo inh inactive, Mdm2 MdmX PPI 61.3, MDM2 E3 inh inactive, Mdm2 MdmX conf 49.9 and FLuc counter 73.8.
`Cc1cccc(N2CCN(C(=O)c3cc4c(=O)n(C)c5ccccc5c4n3C)CC2C)c1` (centres undefined) gave UPR XBP1 act inactive, UPR CHOP act inactive, Dynein cargo inh inactive, Mdm2 MdmX PPI 52.3, MDM2 E3 inh inactive and Mdm2 MdmX conf inactive.
For COc1ccc2c(c1)c(=O)oc1c(C)c(OCC(=O)N3CCc4ccccc4C3)ccc12 the results were UPR XBP1 act inactive, UPR CHOP act inactive, Beta2AR agonist inactive, Dynein cargo inh inactive, Mdm2 MdmX PPI 53, MDM2 E3 inh inactive and Mdm2 MdmX conf inactive.
CC(C(=O)Nc1ccc2c(c1)OCO2)N1CCC(N2CCCCC2)CC1 (centres undefined) was read as UPR XBP1 act inactive, UPR CHOP act inactive, Beta2AR agonist inactive and Mdm2 MdmX PPI inactive.
Cc1cccn2c(=O)nc(SCC(=O)N3CCCC3)nc12 was read as UPR XBP1 act inactive, UPR CHOP act inactive, Beta2AR agonist inactive and Mdm2 MdmX PPI inactive.
For O=C(ONC1=NCCCCC1)c1cccc([N+](=O)[O-])c1 the results were UPR XBP1 act inactive, UPR CHOP act inactive, Beta2AR agonist inactive, Dynein cargo inh inactive, Mdm2 MdmX PPI 56, MDM2 E3 inh inactive and Mdm2 MdmX conf inactive.
COc1ccc(NC(=O)c2cc3c(=O)n(C)c4ccccc4c3n2C)cc1OC was read as UPR XBP1 act inactive, UPR CHOP act inactive, Beta2AR agonist inactive, Dynein cargo inh inactive, Mdm2 MdmX PPI 58.9, MDM2 E3 inh inactive and Mdm2 MdmX conf inactive.
Screening COc1ccccc1-c1cc(C(=O)NC2CCN(C)CC2)c2ccc(Cl)c(C)c2n1 returned UPR XBP1 act inactive, UPR CHOP act inactive, Beta2AR agonist inactive, Mdm2 MdmX PPI 98.6, Mdm2 MdmX conf 68.5 and FLuc counter 37.4.
For Clc1ccc(C#Cc2cccnc2)cc1 the results were UPR XBP1 act inactive, UPR CHOP act inactive, Beta2AR agonist inactive and Mdm2 MdmX PPI inactive.
Screening Cc1ccc(S(=O)(=O)NC(Cc2ccccc2)C(=O)NN)cc1 (centres undefined) returned UPR XBP1 act inactive, UPR CHOP act inactive, Beta2AR agonist inactive and Mdm2 MdmX PPI inactive.
`O=C(Nc1cccc(S(=O)(=O)NCc2ccco2)c1)c1cc(-c2ccc(F)cc2)nc2ccccc12` gave UPR XBP1 act inactive, UPR CHOP act inactive, Beta2AR agonist inactive, Dynein cargo inh inactive, Mdm2 MdmX PPI 68.9, MDM2 E3 inh inactive, Mdm2 MdmX conf inactive and FLuc counter 75.9.

Screens deposited in PubChem by several laboratories.
